According to ChEMBL document CHEMBL4602728, “6-Amino[1,2,5]oxadiazolo[3,4-b]pyrazin-5-ol Derivatives as Efficacious Mitochondrial Uncouplers in STAM Mouse Model of Nonalcoholic Steatohepatitis” (J Med Chem, 2020):

Assay: Half life in C57BL/6 mouse at 10 mg/kg, po administered via gavage by LC/MS-MS analysis
Type: ADME, organism-based
Settings: in vivo
Outline: (§1)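 Male C57BL/6 mice aged 9–12 weeks received a single 10 mg/kg oral gavage bolus. The vehicle was methylcellulose 90–91%, Tween 80 2–3% and DMSO 6–8% (v/v). Tail-tip blood was drawn into heparinized capillaries and spun at 2000g for 10 min. Plasma was extracted with acetonitrile:methanol (9:1) and quantified by LC–MS/MS against spiked plasma standards (1–100 ng). n = 3.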

Row | half-life [min] | SMILES
1 | 18 | CCCCOc1ccc(Nc2nc3nonc3nc2O)cc1
2 | 36 | CC(C)(C)c1ccc(Nc2nc3nonc3nc2O)cc1
3 | 42 | CCCCc1ccc(Nc2nc3nonc3nc2O)cc1
4 | 24 | Oc1nc2nonc2nc1Nc1ccc2ccccc2c1

Assay: Solubility of compound in PBS at pH 7.4
Type: physicochemical
Settings: buffer

Row | solubility [µM] | SMILES
5 | < 10 | Fc1cccc(Nc2nc3nonc3nc2Nc2ccccc2F)c1

Assay: Half life in Swiss albino mouse at 10 mg/kg, po administered via gavage by LC/MS-MS analysis
Type: ADME, organism-based
Settings: in vivo
Outline: (§2)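 Swiss Albino mice were given 10 mg/kg by oral gavage in a triturated Tween 80/0.5% (w/v) methylcellulose formulation, with three replicates per time point. Plasma was precipitated with acetonitrile containing telmisartan internal standard and analyzed by LC–MS/MS using transition m/z 286 → 125. Concentrations came from a standard curve (1–1000 ng/mL).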

Row | half-life [min] | SMILES
6 | 66 | Oc1nc2nonc2nc1NC12CC3CC(CC(C3)C1)C2

Assay: Cmax in Swiss albino mouse at 10 mg/kg, po administered via gavage by LC/MS-MS analysis
Type: ADME, organism-based
Parameters: dose 10 mg/kg, route oral
Settings: in vivo
Outline: as §2

Row | Cmax [µM] | SMILES
7 | 18 | Oc1nc2nonc2nc1NC12CC3CC(CC(C3)C1)C2

Assay: Induction of mitochondrial uncoupling in rat L6 cells assessed as increase in oxygen consumption rate incubated for 90 mins by Seahorse XF analyzer based assay
Type: mitochondria, Mitochondria
Settings: not given

Row | EC50 [µM] | SMILES
8 | 4.6 | Cc1cc(OC(F)(F)F)ccc1Nc1nc2nonc2nc1O
9 | 1.4 | Oc1nc2nonc2nc1Nc1ccc(SC(F)(F)F)cc1
10 | 42.3 | Oc1nc2nonc2nc1Nc1ccc(OCC(F)(F)F)cc1
11 | 2.3 | Oc1nc2nonc2nc1Nc1ccc(OC(F)(F)F)cc1F
12 | 4 | Oc1nc2nonc2nc1Nc1ccc(OCC(F)(F)F)c(C(F)(F)F)c1
13 | 2.6 | Oc1nc2nonc2nc1Nc1ccc(C(F)(F)F)cc1F
14 | 1.8 | Oc1nc2nonc2nc1Nc1ccc(OCC2CC2)c(C(F)(F)F)c1
15 | 2.9 | Oc1nc2nonc2nc1Nc1ccc(OC(F)(F)F)c(F)c1
16 | 3.8 | COc1cc(OC(F)(F)F)ccc1Nc1nc2nonc2nc1O
17 | 5.1 | Oc1nc2nonc2nc1Nc1cccc(OC(F)(F)F)c1
18 | 10.4 | Oc1nc2nonc2nc1Nc1ccc(C(F)(F)F)cc1
19 | 13.3 | Oc1nc2nonc2nc1Nc1cccc(C(F)(F)F)c1
20 | 11.6 | Oc1nc2nonc2nc1Nc1ccc(C(F)(F)F)c(F)c1
21 | 10.4 | Oc1nc2nonc2nc1Nc1ccc(OCC(F)(F)F)c(F)c1
22 | 1.9 | Oc1nc2nonc2nc1Nc1ccc(OC(F)(F)Cl)cc1
23 | 7 | Oc1nc2nonc2nc1Nc1ccc(OC(F)(F)C(F)F)cc1
24 | 1.4 | Oc1nc2nonc2nc1Nc1ccc(OC(F)(F)F)cc1Cl
25 | 4.2 | Oc1nc2nonc2nc1Nc1ccc(OCCCC(F)(F)F)c(F)c1
26 | 53.5 | O=[N+]([O-])c1cc(Nc2nc3nonc3nc2O)ccc1OC(F)(F)F
27 | 7 | Cc1cc(Nc2nc3nonc3nc2O)ccc1OCC(F)(F)F
28 | 32.8 | Cc1ccc(C(F)(F)F)cc1Nc1nc2nonc2nc1O
29 | 3 | Oc1nc2nonc2nc1Nc1ccc(OC(F)(F)F)c(Cl)c1
30 | 7.1 | Oc1nc2nonc2nc1Nc1ccccc1OC(F)(F)F

Further lines, the compound ahead of its results:

Row | SMILES | EC50 [µM]
31 | Oc1nc2nonc2nc1Nc1cccc(F)c1 | 31.2
32 | Oc1nc2nonc2nc1Nc1ccc2c(c1)OC(F)(F)O2 | 7.6
33 | CCCCOc1ccc(Nc2nc3nonc3nc2O)cc1 | 3.7
34 | Oc1nc2nonc2nc1Nc1ccccc1 | 66.7
35 | CCCCc1ccc(Nc2nc3nonc3nc2O)c(F)c1 | 1.1
36 | Cc1ccc(CNc2nc3nonc3nc2O)cc1 | 53.2
37 | Oc1nc2nonc2nc1Nc1cccc(OCc2ccc(C(F)(F)F)cc2)c1 | 3
38 | Cc1ccc(Nc2nc3nonc3nc2O)cc1 | 51.9
39 | Oc1nc2nonc2nc1Nc1ccc2c(c1)OCO2 | 46.9
40 | Oc1nc2nonc2nc1Nc1ccc(OCc2ccccc2)cc1 | 2.4
41 | Oc1nc2nonc2nc1NC(c1ccccc1)c1ccccc1 | 38.3
42 | Oc1nc2nonc2nc1Nc1ccc(OCCCC(F)(F)F)c(C(F)(F)F)c1 | 2.1
43 | Oc1nc2nonc2nc1NC12CC3CC(CC(C3)C1)C2 | 7
44 | CC(C)(C)c1cccc(Nc2nc3nonc3nc2O)c1 | 2.2
45 | Oc1nc2nonc2nc1NCCc1ccccc1 | 65.5
46 | Oc1nc2nonc2nc1Nc1ccccc1Cl | 6.3
47 | Oc1nc2nonc2nc1Nc1cccc(S(F)(F)(F)(F)F)c1 | 3.7
48 | Oc1nc2nonc2nc1Nc1cccc(F)c1F | 9.7
49 | Oc1nc2nonc2nc1Nc1ccc(OC(F)F)cc1 | 20.6
50 | CC(C)(C)c1ccc(Nc2nc3nonc3nc2O)cc1 | 3.9
51 | CCCCCCCCNc1nc2nonc2nc1O | 3.4
52 | Cc1cc(C)c(Nc2nc3nonc3nc2O)c(C)c1 | 113
53 | Oc1nc2nonc2nc1Nc1cccc(C(F)(F)F)c1F | 4.9
54 | CCCCCc1ccc(Nc2nc3nonc3nc2O)c(F)c1 | 1.5
55 | Oc1nc2nonc2nc1Nc1ccc(S(F)(F)(F)(F)F)cc1 | 3.9
56 | CCc1cccc(Nc2nc3nonc3nc2O)c1 | 25.2
57 | Oc1nc2nonc2nc1Nc1ccc(F)cc1 | 38.6

Row | SMILES | EC50 [µM]
58 | Oc1nc2nonc2nc1Nc1cc(C(F)(F)F)ccc1F | 5.1
59 | CC12CC3CC(C)(C1)CC(Nc1nc4nonc4nc1O)(C3)C2 | 2
60 | CCCCc1ccc(Nc2nc3nonc3nc2O)cc1 | 2.1
61 | Oc1nc2nonc2nc1Nc1ccc(Cl)cc1 | 11.7
62 | CC(=O)c1ccc(Nc2nc3nonc3nc2O)cc1 | 93.7
63 | Oc1nc2nonc2nc1NCc1ccc(OC(F)(F)F)cc1 | 13.4
64 | Oc1nc2nonc2nc1Nc1ccccc1C(F)(F)F | 10.6
65 | Oc1nc2nonc2nc1NCCC(F)(F)F | 110
66 | Oc1nc2nonc2nc1NC1C2CC3CC(C2)CC1C3 (stereo not drawn) | 22.8
67 | CCCCCCc1ccc(Nc2nc3nonc3nc2O)cc1 | 4.7
68 | Oc1nc2nonc2nc1Nc1cc(C(F)(F)F)cc(C(F)(F)F)c1 | 4.5
69 | Oc1nc2nonc2nc1Nc1cc(F)cc(F)c1 | 23.4
70 | CC(C)(C#N)c1ccc(Nc2nc3nonc3nc2O)cc1 | 35.7
71 | CCCCCc1ccc(Nc2nc3nonc3nc2O)cc1 | 2.4
72 | COc1cccc(Nc2nc3nonc3nc2O)c1 | 75.4
73 | CCCCOc1cccc(Nc2nc3nonc3nc2O)c1 | 2.3
74 | Cc1ccc(Nc2nc3nonc3nc2O)cc1C | 3
75 | Oc1nc2nonc2nc1Nc1ccc2ccccc2c1 | 4
76 | CC(Nc1nc2nonc2nc1O)C12CC3CC(CC(C3)C1)C2 (stereo not drawn) | 4.9
77 | Oc1nc2nonc2nc1Nc1ccccc1F | 12.5
78 | Cc1cccc(C)c1Nc1nc2nonc2nc1O | > 100
79 | CCc1ccc(Nc2nc3nonc3nc2O)cc1 | 10.7
80 | CCCCCCc1ccc(Nc2nc3nonc3nc2O)c(F)c1 | 3.3
81 | Oc1nc2nonc2nc1Nc1ccc(C(O)(C(F)(F)F)C(F)(F)F)cc1 | 34
82 | CCc1ccc(Nc2nc3nonc3nc2O)c(F)c1 | 6.7
83 | Oc1nc2nonc2nc1Nc1cccc2ccccc12 | 20.4
84 | Fc1cccc(Nc2nc3nonc3nc2Nc2ccccc2F)c1 | 0.19

Assay: Cmax in C57BL/6 mouse at 10 mg/kg, po administered via gavage by LC/MS-MS analysis
Type: ADME, organism-based
Parameters: dose 10 mg/kg, route oral
Settings: in vivo
Outline: as §1

Row | Cmax [µM] | SMILES
85 | 3.4 | CCCCOc1ccc(Nc2nc3nonc3nc2O)cc1
86 | 22.3 | CC(C)(C)c1ccc(Nc2nc3nonc3nc2O)cc1
87 | 12 | CCCCc1ccc(Nc2nc3nonc3nc2O)cc1
88 | 12.5 | Oc1nc2nonc2nc1Nc1ccc2ccccc2c1
